Measurements as given in ChEMBL document CHEMBL4312029, “Structure-activity relationship studies and in vitro and in vivo anticancer activity of novel 3-aroyl-1,4-diarylpyrroles against solid tumors and hematological malignancies” (Eur J Med Chem, 2020).

Tests used:
[1] = target: Tubulin; assay: Inhibition of tubulin polymerization (unknown origin) incubated for 15 mins followed by GTP addition and measured for 20 mins by spectrophotometry; type: protein-complex assay, Homo sapiens
How it was run: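 Tubulin assembly assay with tubulin at 10 µM. IC50 for inhibition of polymerization; run in duplicate or triplicate.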

[2] = system: MCF7; assay: Cytotoxicity against human MCF7 cells assessed as reduction in cell growth incubated for 96 hrs by MTT assay; type: functional, cell-based; settings: MCF7, 96 h
How it was run: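 Growth inhibition of human breast carcinoma cells, reported as IC50; run in duplicate or triplicate.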

[3] = target: Tubulin (Homo sapiens) (UniProt P68371+Q9H4B7+P0DPH7+P68366+Q13509+Q71U36+P04350+Q3ZCM7+P07437+P68363+Q9BQE3+Q6PEY2+Q13885+Q9BVA1+Q9BUF5); assay: Inhibition of [3H]colchicine binding to tubulin (unknown origin) at 5 uM incubated for 10 mins by DEAE-cellulose filter method relative to control; type: protein-complex assay

Row | SMILES | IC50 [1] [nM] | inhibition [3] [%] | IC50 [2] [nM]
1 | COc1cc(C(=O)c2cn(-c3ccc(N)cc3)cc2-c2ccccc2F)cc(OC)c1OC | 590 | 79 | 28
2 | COc1cc(C(=O)c2cn(-c3ccccc3)cc2-c2ccccc2[N+](=O)[O-])cc(OC)c1OC | 730 | 61 | 49
3 | COc1cc(C(=O)c2cn(-c3ccc(C)cc3)cc2-c2cccc(N)c2)cc(OC)c1OC | 420 | 88 | 53
4 | COc1cc(C(=O)c2cn(-c3ccc(C)cc3)cc2-c2ccccc2Cl)cc(OC)c1OC | 480 | 70 | 180
5 | COc1cc(C(=O)c2cn(-c3ccc(C)cc3)cc2-c2ccccc2F)cc(OC)c1OC | 780 | 80 | 44
6 | COc1cc(C(=O)c2cn(-c3cccc(C)c3)cc2-c2ccccc2F)cc(OC)c1OC | 790 | 57 | 190
7 | COc1cc(C(=O)c2cn(-c3cccc(C)c3)cc2-c2ccccc2Cl)cc(OC)c1OC | 710 | 39 | 420
8 | COc1cc(C(=O)c2cn(-c3ccc(N)cc3)cc2-c2ccccc2)cc(OC)c1OC | 1600 | 67 | 35
9 | COc1cc(C(=O)c2cn(-c3ccccc3)cc2-c2cccc([N+](=O)[O-])c2)cc(OC)c1OC | 940 | 12 | 50
10 | COc1cc(C(=O)c2cn(-c3ccc(Br)cc3)cc2-c2ccccc2)cc(OC)c1OC | 660 | 78 | 20
11 | COc1cc(C(=O)c2cn(-c3ccc(F)cc3)cc2-c2cccc(N)c2)cc(OC)c1OC | 410 | 68 | 53
12 | COc1cc(C(=O)c2cn(-c3cccc(Br)c3)cc2-c2ccccc2)cc(OC)c1OC | 1900 | 23 | 78
13 | COc1cc(C(=O)c2cn(-c3ccccc3)cc2-c2ccc([N+](=O)[O-])cc2)cc(OC)c1OC | > 20000 |  | 590
14 | COc1ccc(-n2cc(C(=O)c3cc(OC)c(OC)c(OC)c3)c(-c3ccccc3)c2)cc1 | 960 | 27 | 120
15 | COc1cc(C(=O)c2cn(-c3ccc(F)cc3)cc2-c2cccc([N+](=O)[O-])c2)cc(OC)c1OC | > 20000 | 11 | 440
16 | COc1cc(C(=O)c2cn(-c3ccccc3)cc2-c2ccccc2Cl)cc(OC)c1OC | 630 | 50 | 76
17 | COc1cc(C(=O)c2cn(-c3ccc([N+](=O)[O-])cc3)cc2-c2ccccc2)cc(OC)c1OC | 3300 | 18 | 4000
18 | COc1cc(C(=O)c2cn(-c3ccc(Cl)cc3)cc2-c2ccccc2)cc(OC)c1OC | 1700 | 42 | 140
19 | COc1cc(C(=O)c2cn(-c3ccccc3Cl)cc2-c2ccccc2)cc(OC)c1OC | > 20000 |  | 1800
20 | COc1ccccc1-n1cc(C(=O)c2cc(OC)c(OC)c(OC)c2)c(-c2ccccc2)c1 | 1300 | 22 | 150
21 | COc1cccc(-n2cc(C(=O)c3cc(OC)c(OC)c(OC)c3)c(-c3ccccc3)c2)c1 | 1600 | 25 | 500
22 | COc1cc(C(=O)c2cn(-c3cccc(N)c3)cc2-c2ccccc2Cl)cc(OC)c1OC | 630 | 79 | 40
23 | COc1ccccc1-c1cn(-c2ccccc2)cc1C(=O)c1cc(OC)c(OC)c(OC)c1 | 550 | 31 | 190
24 | COc1cc(C(=O)c2cn(-c3ccccc3)cc2-c2cccc(Cl)c2)cc(OC)c1OC | 2300 | 7.5 | 540
25 | COc1cc(C(=O)c2cn(-c3cccc(C)c3)cc2-c2cccc([N+](=O)[O-])c2)cc(OC)c1OC | > 20000 | 4.2 | 880
26 | COc1cc(C(=O)c2cn(-c3ccccc3C)cc2-c2ccccc2)cc(OC)c1OC | > 20000 |  | 2200

Second part, led by results:

Row | IC50 [1] [nM] | inhibition [3] [%] | SMILES | IC50 [2] [nM]
27 | 790 | 18 | COc1cc(C(=O)c2cn(-c3ccccc3)cc2-c2ccccc2C)cc(OC)c1OC | 190
28 | > 20000 |  | COc1ccc(Br)cc1-c1cn(-c2ccccc2)cc1C(=O)c1cc(OC)c(OC)c(OC)c1 | 2200
29 | 680 | 46 | COc1cc(C(=O)c2cn(-c3ccc(F)cc3)cc2-c2ccccc2[N+](=O)[O-])cc(OC)c1OC | 38
30 | 480 | 42 | COc1ccc(-c2cn(-c3ccccc3)cc2C(=O)c2cc(OC)c(OC)c(OC)c2)cc1 | 70
31 | > 20000 | 12 | COc1cc(C(=O)c2cn(-c3cccc([N+](=O)[O-])c3)cc2-c2ccccc2)cc(OC)c1OC | 550
32 | > 20000 | 6.5 | COc1cc(C(=O)c2cn(-c3cc(OC)c(OC)c(OC)c3)cc2-c2ccccc2)cc(OC)c1OC | > 5000
33 | 660 | 68 | COc1cc(C(=O)c2cn(-c3ccc(F)cc3)cc2-c2ccccc2F)cc(OC)c1OC | 39
34 | 360 | 95 | COc1cc(C(=O)c2cn(-c3ccc(C)cc3)cc2-c2ccc(N)cc2)cc(OC)c1OC | 6
35 | 710 | 65 | COc1cc(C(=O)c2cn(-c3ccc(N)cc3)cc2-c2ccccc2Cl)cc(OC)c1OC | 83
36 | 1200 | 23 | COc1cc(C(=O)c2cn(-c3ccccc3)cc2-c2ccc(Cl)cc2)cc(OC)c1OC | 290
37 | 780 | 41 | COc1cc(C(=O)c2cn(-c3cccc(N)c3)cc2-c2ccc([N+](=O)[O-])cc2)cc(OC)c1OC | 110
38 | 510 | 65 | COc1cc(C(=O)c2cn(-c3ccc(F)cc3)cc2-c2ccccc2Cl)cc(OC)c1OC | 83
39 | > 20000 |  | COc1cc(C(=O)c2cn(-c3ccccc3)cc2-c2cccc(Br)c2)cc(OC)c1OC | 950
40 | 330 | 88 | COc1cc(C(=O)c2cn(-c3cccc(C)c3)cc2-c2ccc(N)cc2)cc(OC)c1OC | 18
41 | 450 | 27 | COc1cccc(-c2cn(-c3ccccc3)cc2C(=O)c2cc(OC)c(OC)c(OC)c2)c1 | 180
42 | 1700 | 32 | COc1cc(C(=O)c2cn(-c3cccc(N)c3)cc2-c2cccc([N+](=O)[O-])c2)cc(OC)c1OC | 510
43 | 770 | 14 | COc1cc(C(=O)c2cn(-c3ccccc3)cc2-c2ccc(Br)cc2)cc(OC)c1OC | 340
44 | 910 | 64 | COc1cc(C(=O)c2cn(-c3cccc(C)c3)cc2-c2cccc(N)c2)cc(OC)c1OC | 130

Row | IC50 [1] [nM] | inhibition [3] [%] | SMILES | IC50 [2] [nM]
45 | > 20000 | 0 | COc1cc(C(=O)c2cn(-c3ccc(F)cc3)cc2-c2ccc([N+](=O)[O-])cc2)cc(OC)c1OC | 240
46 | 1300 | 24 | COc1cc(C(=O)c2cn(-c3ccccc3)cc2-c2cc(F)ccc2F)cc(OC)c1OC | 230
47 | 650 | 34 | COc1cc(C(=O)c2cn(-c3ccc(C)cc3)cc2-c2ccc([N+](=O)[O-])cc2)cc(OC)c1OC | 200
48 | 3800 | 18 | COc1cc(C(=O)c2cn(-c3ccc(N)cc3)cc2-c2cccc([N+](=O)[O-])c2)cc(OC)c1OC | 260
49 | 610 | 71 | COc1cc(C(=O)c2cn(-c3ccc(C)cc3)cc2-c2ccccc2[N+](=O)[O-])cc(OC)c1OC | 65
50 | 1800 | 23 | COc1cc(C(=O)c2cn(-c3ccc(N)cc3)cc2-c2ccc([N+](=O)[O-])cc2)cc(OC)c1OC | 260
51 | 1200 |  | COc1cc(C(=O)c2cn(-c3ccccc3)cc2-c2ccc(N)cc2)cc(OC)c1OC | 9
52 | 880 | 70 | COc1cc(C(=O)c2cn(-c3cccc(N)c3)cc2-c2cccc(N)c2)cc(OC)c1OC | 60
53 | > 20000 |  | COc1cc(C(=O)c2cn(-c3ccccc3N)cc2-c2ccccc2)cc(OC)c1OC | 3800
54 | 1100 | 41 | COc1cc(C(=O)c2cn(-c3cccc(F)c3)cc2-c2ccccc2[N+](=O)[O-])cc(OC)c1OC | 190
55 | > 20000 |  | COc1cc(C(=O)c2cn(-c3ccccc3[N+](=O)[O-])cc2-c2ccccc2)cc(OC)c1OC | 5000
56 | 710 | 36 | COc1cc(C(=O)c2cn(-c3ccc(C)cc3)cc2-c2cccc([N+](=O)[O-])c2)cc(OC)c1OC | 210
57 | > 20000 | 10 | COc1cc(C(=O)c2cn(-c3cccc(C)c3)cc2-c2ccc([N+](=O)[O-])cc2)cc(OC)c1OC | 780
58 | 2100 | 37 | COc1cc(C(=O)c2cn(-c3cccc(Cl)c3)cc2-c2ccccc2)cc(OC)c1OC | 150
59 | 1200 | 41 | COc1cc(C(=O)c2cn(-c3cccc(C)c3)cc2-c2ccccc2[N+](=O)[O-])cc(OC)c1OC | 220
60 | > 20000 |  | COc1cc(C(=O)c2cn(-c3ccccc3)cc2/C=C/c2ccccc2)cc(OC)c1OC | 2200
61 | 510 | 27 | COc1cc(C(=O)c2cn(-c3ccccc3)cc2-c2c(F)cc(F)cc2F)cc(OC)c1OC | 180
